Results on 60 compounds are retold here after ChEMBL document CHEMBL4842369, “Synthesis, structure-activity relationship and antiviral activity of indole-containing inhibitors of Flavivirus NS2B-NS3 protease” (Eur J Med Chem, 2021).

One data set addresses Nonstructural protein 3 (Zika virus, UniProt A0A024AXB9). Nature of the data set: Inhibition of Zika virus recombinant NS2B (47 to 95 residues)/NS3 (1 to 177 residues) protease expressed in Escherichia coli BL21 using Bz-Nle-Lys-Lys-Arg-AMC as substrate preincubated for 10 mins by fluorescence-based biochemical assay. In a few lines: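 ZIKV NS2B-NS3 protease at 1 nM, with 10 µM Bz-Nle-Lys-Lys-Arg-AMC in 20 mM HEPES pH 7.3 containing 0.05% Triton X-100. Compound at increasing concentrations in triplicate, pre-incubated with enzyme 10 min before substrate. Fluorescence (Ex 360/Em 460 nm) read every 30 s. IC50 from dose-response curve fit, 3 independent experiments, standard deviation.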

The target of data set [1] is Genome polyprotein (dengue virus type 2, UniProt P29990). Nature of the data set: Inhibition of Dengue virus 2 NS2B (50 to 95 residues)/NS3 (1 to 182 residues) protease expressed in Escherichia coli BL21 using Bz-Nle-Lys-Lys-Arg-AMC as substrate preincubated for 10 mins by fluorescence-based biochemical assay. In a few lines: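 Recombinant DENV-2 NS2B-NS3 protease assayed like the ZIKV protease. Bz-Nle-Lys-Lys-Arg-AMC substrate, compound pre-incubated with enzyme 10 min, fluorescence monitored at Ex 360/Em 460 nm. IC50 from dose-response fit of triplicate samples at increasing concentrations.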

The target of data set [2] is Genome polyprotein (West Nile virus, UniProt P06935). Nature of the data set: Inhibition of West Nile virus NS2B (49 to 96 residues)/NS3 (2 to 184 residues) protease expressed in Escherichia coli BL21 using Bz-Nle-Lys-Lys-Arg-AMC as substrate preincubated for 10 mins by fluorescence-based biochemical assay. Summed up: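 Recombinant WNV NS2B-NS3 protease, tested in the same way as the Zika protease assay. Compound was preincubated with enzyme for 10 min before Bz-Nle-Lys-Lys-Arg-AMC was added. Hydrolysis was followed as AMC fluorescence (Ex 360/Em 460 nm) read every 30 s. IC50 was derived by dose-response curve fitting.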

The next data set deals with U-87 MG. Nature of the data set: Cytotoxicity against human U87 cells assessed as inhibition of growth by MTT assay. As to conditions: u-87mg atcc. Type of data set: cell-based.
The test system of another data set is Zika virus. Nature of the data set: Antiviral activity against Zika virus infected in human U87 cells assessed as reduction in infectious virus in supernatant by measuring infection of Vero cells incubated with supernatant of viral infected U87 cells and measured following infection of supernatants with Vero cells for 7 days by MTT assay. In kind it is functional. Particulars: U-87 MG, 168 h, time 7 day. Summed up:
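U87 cells (2×10^4/well) in DMEM with 2% FBS, infected with ZIKV FLR strain (passage-3 stock) at MOI 0.01 for 1 h, then PBS-washed. Compound added in triplicate, 2 days at 37 °C. Half-log dilutions of supernatant put on Vero monolayers in quadruplicate for 7 days. CPE by microscopy then MTT. TCID50 from highest dilution infecting 2/4 wells. At least 2 independent experiments.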

pIC50: −log10 of the molar value.

Chain of Genome polyprotein (West Nile virus, UniProt P06935) (P06935 1371-1501 limits assumed): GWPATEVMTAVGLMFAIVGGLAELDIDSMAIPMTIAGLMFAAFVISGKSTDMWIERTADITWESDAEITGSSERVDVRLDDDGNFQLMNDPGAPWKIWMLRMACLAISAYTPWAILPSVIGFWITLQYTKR
Chain of Genome polyprotein (West Nile virus, UniProt P06935) (P06935 1502-2120 limits assumed): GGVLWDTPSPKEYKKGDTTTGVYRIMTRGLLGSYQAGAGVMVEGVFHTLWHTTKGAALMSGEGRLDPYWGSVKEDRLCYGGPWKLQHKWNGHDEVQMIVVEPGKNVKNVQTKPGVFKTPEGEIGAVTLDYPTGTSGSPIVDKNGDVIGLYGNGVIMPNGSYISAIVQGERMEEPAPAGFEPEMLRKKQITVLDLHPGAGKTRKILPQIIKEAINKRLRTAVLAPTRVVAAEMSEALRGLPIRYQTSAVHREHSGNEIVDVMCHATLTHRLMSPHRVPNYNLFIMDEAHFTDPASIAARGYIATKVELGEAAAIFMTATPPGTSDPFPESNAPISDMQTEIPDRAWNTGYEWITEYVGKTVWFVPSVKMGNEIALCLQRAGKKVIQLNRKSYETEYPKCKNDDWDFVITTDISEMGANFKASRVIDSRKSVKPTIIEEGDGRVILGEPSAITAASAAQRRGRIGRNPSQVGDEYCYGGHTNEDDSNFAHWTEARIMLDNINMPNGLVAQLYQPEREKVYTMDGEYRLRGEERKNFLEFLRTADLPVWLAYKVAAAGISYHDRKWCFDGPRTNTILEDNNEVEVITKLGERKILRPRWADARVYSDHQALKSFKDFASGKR
Chain of Nonstructural protein 3 (A0A024AXB9 whole entry, the tested form may be a part): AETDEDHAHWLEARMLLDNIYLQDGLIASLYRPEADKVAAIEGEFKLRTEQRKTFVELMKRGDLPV
Chain of Genome polyprotein (dengue virus type 2, UniProt P29990) (P29990 1346-1475 limits assumed): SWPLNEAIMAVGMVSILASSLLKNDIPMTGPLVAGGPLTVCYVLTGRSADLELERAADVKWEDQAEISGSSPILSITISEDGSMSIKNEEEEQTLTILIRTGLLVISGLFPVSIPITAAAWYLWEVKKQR
Chain of Genome polyprotein (dengue virus type 2, UniProt P29990) (P29990 1476-2093 limits assumed): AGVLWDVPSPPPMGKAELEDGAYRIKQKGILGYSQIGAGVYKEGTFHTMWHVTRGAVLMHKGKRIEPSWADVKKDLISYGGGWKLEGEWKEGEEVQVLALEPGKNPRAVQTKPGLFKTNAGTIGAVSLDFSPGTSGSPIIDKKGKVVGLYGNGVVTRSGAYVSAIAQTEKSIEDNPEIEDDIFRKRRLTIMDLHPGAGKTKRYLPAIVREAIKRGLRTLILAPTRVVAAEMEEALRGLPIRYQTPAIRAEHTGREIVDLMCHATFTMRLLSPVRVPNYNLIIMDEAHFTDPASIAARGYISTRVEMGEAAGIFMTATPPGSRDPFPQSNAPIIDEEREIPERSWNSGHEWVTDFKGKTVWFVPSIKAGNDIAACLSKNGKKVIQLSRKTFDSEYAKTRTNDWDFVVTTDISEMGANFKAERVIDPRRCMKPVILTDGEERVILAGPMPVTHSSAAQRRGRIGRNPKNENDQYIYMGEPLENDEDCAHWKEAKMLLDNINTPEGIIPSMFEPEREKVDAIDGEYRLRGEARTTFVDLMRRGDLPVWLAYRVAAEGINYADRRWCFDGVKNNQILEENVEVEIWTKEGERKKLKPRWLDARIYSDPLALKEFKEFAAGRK

Consider `CC(C)(C)c1ccc(-c2ccc3c(c2)c(C(=O)NCC2CCNCC2)cn3CCCC2CCNCC2)cc1`, for which the pIC50 on Nonstructural protein 3 is 4.84.
The same measure, in the same setting: as for `O=C(NCC1CCNCC1)c1cc2ccc(-c3ccccc3)cc2[nH]1`, the figure is 5.03.
With `O=C(NCC1CCNCC1)c1cc2cc(-c3ccc(N4CCNCC4)cc3)ccc2[nH]1`, the pIC50 on Nonstructural protein 3 is 5.06.
As for `Cc1ccc(-c2ccc3c(C(=O)NCC4CCNCC4)c[nH]c3c2)cc1`, the pIC50 is 4.31 at Nonstructural protein 3, below 4.30 against Genome polyprotein [1] and below 4.30 against Genome polyprotein [2].
For `NCc1ccc(-c2ccc3cc(C(=O)NCC4CCNCC4)[nH]c3c2)cc1`, the pIC50 at Nonstructural protein 3 was 5.49.
On the same count and under the same terms, as for `O=C(NCC1CCNCC1)c1cc2ccc(-c3ccc(N4CCCCC4)cc3)cc2[nH]1`, the figure is 5.10.
`N#Cc1ccc(-c2ccc3c(C(=O)NCC4CCNCC4)c[nH]c3c2)cc1`: the pIC50 on Nonstructural protein 3 was 4.66; at Genome polyprotein [1] it was 4.92; against Genome polyprotein [2] it was 4.30.
As for `O=C(NCC1CCNCC1)c1c[nH]c2cc(-c3ccccc3F)ccc12`, the pIC50 on Nonstructural protein 3 is below 4.30.
Same read-out and setting: as for `CC(C)(C)c1ccc(-c2ccc3c(ccn3Cc3ccc(-c4ccoc4)cc3)c2)cc1`, the figure is below 4.30; as for `O=C(NCC1CCNCC1)c1c[nH]c2cc(-c3cccnc3)ccc12`, 5.96.
The same measure, in the same setting: as for `O=C(NC1CCNCC1)c1cc2ccc(-c3ccncc3)cc2[nH]1`, the figure is 5.01; as for `CC(C)(C)c1ccc(-c2ccc3[nH]cc(C(=O)NCC4CCNCC4)c3c2)cc1`, 4.96; as for `O=C(NCC1CCNCC1)c1c[nH]c2ccc(-c3ccc(F)cc3F)cc12`, below 4.30.
`O=C(NCC1CCNCC1)c1cc2cc(-c3cn[nH]c3)ccc2[nH]1`: the pIC50 on Nonstructural protein 3 was 5.22.
Same read-out and setting: as for `N#Cc1ccc(-c2ccc3[nH]cc(C(=O)NC4CCNCC4)c3c2)cc1`, the figure is below 4.30; as for `NC(=O)c1ccc(-c2ccc3cc(C(=O)NCC4CCNCC4)[nH]c3c2)cc1`, 5.15.
Turning to `COc1ccc(-c2ccc3cc(C(=O)NCC4CCNCC4)[nH]c3c2)cc1`, the pIC50 was 6.00 on Nonstructural protein 3, 4.97 against Genome polyprotein [1] and 4.70 at Genome polyprotein [2].
As for `O=C(NCC1CCNCC1)c1cc2ccc(C3=CCNCC3)cc2[nH]1`, the pIC50 on Nonstructural protein 3 is 4.68.
Consider `NCc1ccc(-c2ccc3[nH]c(C(=O)NCC4CCNCC4)cc3c2)cc1`, for which the pIC50 at Nonstructural protein 3 is 5.02.
Same read-out and setting: as for `N#Cc1cccc(-c2ccc3[nH]c(C(=O)NCC4CCNCC4)cc3c2)c1`, the figure is 4.52.
The same measure, in the same setting: as for `O=C(NCC1CCNCC1)c1cc2ccc(-c3ccc(F)cc3)cc2[nH]1`, the figure is 4.84; as for `O=C(NCC1CCNCC1)c1cc2ccc(-c3ccc(N4CCNCC4)cc3)cc2[nH]1`, 5.25; as for `COc1cc(-c2ccc3c(C(=O)NCC4CCNCC4)c[nH]c3c2)cc(OC)c1OC`, below 4.30.
Regarding `O=C(NCC1CCNCC1)c1cc2cc(-c3ccncc3)ccc2[nH]1`, the pIC50 on Nonstructural protein 3 was 4.43.
On the same count and under the same terms, as for `NCc1ccc(-c2ccc3c(C(=O)NCC4CCNCC4)c[nH]c3c2)cc1`, the figure is below 4.30.
Regarding `CC(C)(C)c1ccc(-c2ccc3c(C(=O)NCC4CCNCC4)c[nH]c3c2)cc1`, the results for the pIC50 on Nonstructural protein 3, at Genome polyprotein [1] and at Genome polyprotein [2] were 5.30, 4.52 and 4.45, respectively.
As to `O=C(NCC1CCNCC1)c1cc2cc(-c3ccc(-c4ccsc4)cc3)ccc2[nH]1`, the pIC50 on Nonstructural protein 3 was 5.96.
Turning to `O=C(NCC1CCNCC1)c1cc2cc(-c3cccnc3)ccc2[nH]1`, at Nonstructural protein 3, the pIC50 was below 4.30.
In the case of `CC(C)(C)c1ccc(-c2ccc3cc(C(=O)NCC4CCNCC4)[nH]c3c2)cc1`, the pIC50 against Genome polyprotein [1] was 4.82; against Genome polyprotein [2], 4.66.
`O=C(NCC1CCNCC1)c1c[nH]c2cc(-c3ccc(-c4ccccc4)cc3)ccc12`: the CC50 in the data set with U-87 MG is above 10 µM. Also, at Nonstructural protein 3, the pIC50 was 5.38. Also, the EC68 in the data set with Zika virus is above 10 µM.
In the case of `CC(C)(C)c1ccc(-c2ccc3c(ccn3Cc3ccc(-c4ccncc4)cc3)c2)cc1`, the pIC50 at Nonstructural protein 3 is below 4.30.
Same read-out and setting: as for `O=C(NCC1CCNCC1)c1cc2ccc(-c3ccncc3)cc2[nH]1`, the figure is 4.71.
Still for that read-out and setting: as for `CC(C)(C)c1ccc(-c2ccc3[nH]c(C(=O)NCC4CCNCC4)cc3c2)cc1`, the figure is 5.15; as for `O=C(NCC1CCNCC1)c1cc2ccc(C3=CCOCC3)cc2[nH]1`, 5.66; as for `O=C(NCC1CCNCC1)c1c[nH]c2cc(-c3ccc(F)cc3)ccc12`, below 4.30.
For the compound `O=C(NCC1CCNCC1)c1c[nH]c2nc(-c3ccncc3)ccc12`, the pIC50 on Nonstructural protein 3 was 5.72.
Consider `N#Cc1ccc(-c2ccc3[nH]c(C(=O)NCC4CCNCC4)cc3c2)cc1`, for which the pIC50 at Nonstructural protein 3 was 5.04.
`CC(C)(C)c1ccc(-c2cc3[nH]cc(C(=O)NC4CCNCC4)c3cc2-c2ccc(C(C)(C)C)cc2)cc1`: the pIC50 at Nonstructural protein 3 is 5.35.
Turning to `O=C(NCC1CCNCC1)c1cc2cc(-c3ccc(CN4CCCCC4)cc3)ccc2[nH]1`, the negative logarithm of the IC50 (pIC50) on Nonstructural protein 3 was 5.33.
Consider `O=C(NCC1CCNCC1)c1cc2cc(-c3ccc(-c4ccoc4)cc3)ccc2[nH]1`, for which, at Nonstructural protein 3, the pIC50 was 6.06.
`O=C(NCC1CCNCC1)c1cc2ccc(-c3cccnc3)cc2[nH]1`: on Nonstructural protein 3, the pIC50 is 4.57.
On the same count and under the same terms, as for `N#Cc1ccc(-c2ccc3c(C(=O)NC4CCNCC4)coc3c2)cc1`, the figure is below 4.30.
Turning to `O=C(NCC1CCNCC1)c1cc2cc(-c3ccc(N4CCCCC4)cc3)ccc2[nH]1`, the results for the pIC50 on Nonstructural protein 3, at Genome polyprotein [1] and against Genome polyprotein [2] were 4.94, 4.40 and 4.51, respectively.
For the compound `COc1cc(-c2ccc3[nH]cc(C(=O)NC4CCNCC4)c3c2)cc(OC)c1OC`, the pIC50 at Nonstructural protein 3 was below 4.30.
Consider `O=C(NCC1CCNCC1)c1c[nH]c2cc(-c3cn[nH]c3)ccc12`, for which the values for the pIC50 on Nonstructural protein 3, against Genome polyprotein [1] and on Genome polyprotein [2] were 5.24, 4.32 and 4.38, respectively.
Regarding `O=Cc1cccc(-c2ccc3[nH]cc(C(=O)NCC4CCNCC4)c3c2)c1`, the pIC50 at Nonstructural protein 3 is below 4.30.
The same measure, in the same setting: as for `O=C(NCC1CCNCC1)c1cc2cc(-c3ccc(N4CCCC4)cc3)ccc2[nH]1`, the figure is 5.47; as for `O=C(NCC1CCNCC1)c1cc2ccc(-c3ccsc3)cc2[nH]1`, 5.19; as for `O=C(NCC1CCNCC1)c1cc2cc(-c3ccc(N4CCOCC4)cc3)ccc2[nH]1`, 4.48.
Take `O=C(NCC1CCNCC1)c1c[nH]c2ccc(-c3ccc(F)cc3)cc12`: the pIC50 on Nonstructural protein 3 was below 4.30.
Turning to `O=C(NCC1CCNCC1)c1cc2ccc(-c3ccc(CO)cc3)cc2[nH]1`, the CC50 with U-87 MG was above 10 µM. The pIC50 on Nonstructural protein 3 was 5.51. Besides, the EC68 with Zika virus was above 10 µM.
Regarding `O=C(NCC1CCNCC1)c1c[nH]c2nc(-c3ccc(CN4CCOCC4)cc3)ccc12`, the CC50 with U-87 MG is above 10 µM. In addition, the pIC50 on Nonstructural protein 3 is 6.22. The EC68 in the data set with Zika virus is above 10 µM.
For the compound `O=C(NCC1CCNCC1)c1c[nH]c2cc(-c3ccc(Cl)nc3)ccc12`, at Nonstructural protein 3, the pIC50 was 4.38.
Same read-out and setting: as for `O=C(NCC1CCNCC1)c1c[nH]c2cc(-c3ccncc3)ccc12`, the figure is 6.41.
Same read-out and setting: as for `O=C(NCC1CCNCC1)c1c[nH]c2nc(-c3ccc(C(F)(F)F)cc3)ccc12`, the figure is 4.74.
For the compound `O=C(NCCC1CCNCC1)c1c[nH]c2cc(-c3ccncc3)ccc12`, the CC50 in the data set with U-87 MG is above 10 µM. For the same compound, the pIC50 at Nonstructural protein 3 was 6.20. Further, the EC68 in the data set on Zika virus came out at 10 µM.
`O=C(NCC1CCNCC1)c1cc2ccc(-c3ccc(CCO)cc3)cc2[nH]1`: the pIC50 on Nonstructural protein 3 was 4.34.
For the compound `Cc1cc(C#N)ccc1-c1ccc2[nH]c(C(=O)NCC3CCNCC3)cc2c1`, the pIC50 on Nonstructural protein 3 is 4.40; against Genome polyprotein [1], below 4.30; against Genome polyprotein [2] it was below 4.30.
Take `O=C(NC1CCNCC1)c1coc2cc(-c3ccoc3)ccc12`: the pIC50 on Nonstructural protein 3 is 5.54.
Turning to `O=C(NCC1CCNCC1)c1cc2ccccc2[nH]1`, the pIC50 at Nonstructural protein 3 was 4.61.
